The source made the active and inactive calls. The rule behind the calls is not given here.
Columns and labels:
MGC-803 = assay: Inhibition of PI3K-mediated Akt phosphorylation in human MGC803 cells after 48 hrs by Western blot analysis; format: cell-based
Summary of the method: (§1)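 MGC-803 cells exposed 48 h; lysed in RIPA buffer, protein measured by BCA, […] total protein run on SDS–PAGE and blotted to PVDF. Primary antibodies 1 h in TBS/Tween-20 (0.075%) with 3% Marvel: anti-TERT, anti-β-actin, anti-Cyclin D1, anti-phospho-AKT, anti-AKT, each 1:500. HRP secondaries, ECL detection. DMSO vehicle control; LY used as comparator.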

[1] = Downregulation of cyclin D1 expression in human MGC803 cells after 48 hrs by Western blot analysis; format: functional, cell-based; settings: MGC-803; summary of the method: as §1
[2] = Downregulation of TERT expression in human MGC803 cells after 48 hrs by Western blot analysis; format: functional, cell-based; settings: MGC-803; summary of the method: as §1
[3] = molecular target: Telomerase reverse transcriptase (Homo sapiens, UniProt O14746); assay: Inhibition of telomerase activity in human MGC803 cells after 24 hrs by TRAP-PCR-ELISA assay
Chain of Telomerase reverse transcriptase (O14746 whole entry): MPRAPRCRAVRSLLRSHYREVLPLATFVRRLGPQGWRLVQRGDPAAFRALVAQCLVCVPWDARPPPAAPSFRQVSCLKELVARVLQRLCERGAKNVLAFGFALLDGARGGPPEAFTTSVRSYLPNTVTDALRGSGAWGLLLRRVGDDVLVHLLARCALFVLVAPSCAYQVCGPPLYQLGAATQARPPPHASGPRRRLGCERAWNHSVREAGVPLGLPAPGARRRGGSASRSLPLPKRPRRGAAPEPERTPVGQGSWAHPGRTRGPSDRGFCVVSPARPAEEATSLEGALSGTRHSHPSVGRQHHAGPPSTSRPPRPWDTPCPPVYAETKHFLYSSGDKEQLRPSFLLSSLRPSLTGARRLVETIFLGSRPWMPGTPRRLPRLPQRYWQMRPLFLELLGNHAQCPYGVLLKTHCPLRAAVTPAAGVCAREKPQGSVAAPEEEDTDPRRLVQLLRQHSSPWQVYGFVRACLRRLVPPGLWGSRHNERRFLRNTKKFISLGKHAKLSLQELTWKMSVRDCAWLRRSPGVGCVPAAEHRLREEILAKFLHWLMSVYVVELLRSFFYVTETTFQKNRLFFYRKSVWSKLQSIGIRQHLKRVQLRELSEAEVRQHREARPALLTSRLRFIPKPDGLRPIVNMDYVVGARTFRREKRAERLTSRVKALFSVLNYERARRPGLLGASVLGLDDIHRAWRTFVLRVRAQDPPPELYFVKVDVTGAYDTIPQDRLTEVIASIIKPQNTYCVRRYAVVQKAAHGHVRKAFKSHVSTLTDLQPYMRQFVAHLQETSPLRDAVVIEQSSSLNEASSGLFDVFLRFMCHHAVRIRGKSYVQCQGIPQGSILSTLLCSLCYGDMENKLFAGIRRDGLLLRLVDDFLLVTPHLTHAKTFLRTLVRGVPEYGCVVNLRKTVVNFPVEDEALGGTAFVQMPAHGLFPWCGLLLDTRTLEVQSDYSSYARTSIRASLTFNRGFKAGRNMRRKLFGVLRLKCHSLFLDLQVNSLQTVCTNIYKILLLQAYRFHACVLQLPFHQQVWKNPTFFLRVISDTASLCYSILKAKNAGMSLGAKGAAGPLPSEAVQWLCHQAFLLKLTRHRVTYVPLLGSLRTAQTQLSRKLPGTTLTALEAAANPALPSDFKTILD

Row | Structure (SMILES) | inhibition (MGC-803) | Activity [1] | Activity [2] | IC50 [3]
1 | CC1=NN2C(=O)COc3ccc(Cl)cc3C2C1 (centres undefined) | Active | Active | Active | 1.71 µM
2 | CC1=NN2C(=O)COc3c(Br)cc(Br)cc3C2C1 (centres undefined) | Active | Active | Active | 0.78 µM
3 | CC1=NN2C(=O)COc3ccccc3C2C1 (centres undefined) |  |  |  | 14.8 µM
4 | CC1=NN2C(=O)COc3ccc(C(F)(F)F)cc3C2C1 (centres undefined) |  |  | Active | 3.14 µM
5 | CC1=NN2C(=O)COc3cc(C)ccc3C2C1 (centres undefined) |  |  | Active | 21.9 µM
6 | CC1=NN2C(=O)COc3cc([N+](=O)[O-])ccc3C2C1 (centres undefined) |  |  |  | 6.6 µM
7 | COc1cccc2c1OCC(=O)N1N=C(C)CC21 (centres undefined) |  |  | Active | 10.8 µM
8 | CC1=NN2C(=O)COc3c(F)cccc3C2C1 (centres undefined) |  |  | Active | 2.11 µM
9 | CC[n+]1c(-c2ccccc2)c2cc(N)ccc2c2ccc(N)cc21 [HOMIDIUM BROMIDE] |  |  |  | 2.39 µM

Source: ChEMBL document CHEMBL2321715, “Design and synthesis of novel 2-methyl-4,5-substitutedbenzo[f]-3,3a,4,5-tetrahydro-pyrazolo[1,5-d][1,4]oxazepin-8(7H)-one derivatives as telomerase inhibitors” (Bioorg Med Chem Lett, 2013)
